# Assay outcomes from PubChem BioAssay.
# TRPC6 inh: mouse TRPC6 channel inhibitors, primary screen, cell-based, HEK293, membrane potential dye; Short transient receptor potential channel 6 (Mus musculus), Q61143; ACh-evoked depolarization; stronger effect = lower value; B-score at 10 µM; 310,000 compounds, 1.1% hits; AID 2553, 2010;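 active means B-score under library mean minus 3 SD, initial fluorescence not abnormally high, positive integrated signal ratio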;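 further: B-score derived from integrated fluorescence ratio over the kinetic read; more negative B-score means stronger inhibition of depolarization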
# TRPC4 PAM: positive allosteric modulators of TRPC4, primary screen, cell-based, mouse TRPC4beta, HEK293 mu-opioid, Fluo-4 calcium; DAMGO EC20, Fluo-4 Ca2+ flux; stronger effect = higher value; B-score at 10 µM; 310,000 compounds, 0.42% hits;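 active means B-score of calcium response area above 5 SD of library B-scores, with initial fluorescence ratio within 5 SD of library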;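 further: B-score of integrated fluorescence ratio over time as area under calcium response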
# Target sequence (Q9QUQ5 whole entry, looked up): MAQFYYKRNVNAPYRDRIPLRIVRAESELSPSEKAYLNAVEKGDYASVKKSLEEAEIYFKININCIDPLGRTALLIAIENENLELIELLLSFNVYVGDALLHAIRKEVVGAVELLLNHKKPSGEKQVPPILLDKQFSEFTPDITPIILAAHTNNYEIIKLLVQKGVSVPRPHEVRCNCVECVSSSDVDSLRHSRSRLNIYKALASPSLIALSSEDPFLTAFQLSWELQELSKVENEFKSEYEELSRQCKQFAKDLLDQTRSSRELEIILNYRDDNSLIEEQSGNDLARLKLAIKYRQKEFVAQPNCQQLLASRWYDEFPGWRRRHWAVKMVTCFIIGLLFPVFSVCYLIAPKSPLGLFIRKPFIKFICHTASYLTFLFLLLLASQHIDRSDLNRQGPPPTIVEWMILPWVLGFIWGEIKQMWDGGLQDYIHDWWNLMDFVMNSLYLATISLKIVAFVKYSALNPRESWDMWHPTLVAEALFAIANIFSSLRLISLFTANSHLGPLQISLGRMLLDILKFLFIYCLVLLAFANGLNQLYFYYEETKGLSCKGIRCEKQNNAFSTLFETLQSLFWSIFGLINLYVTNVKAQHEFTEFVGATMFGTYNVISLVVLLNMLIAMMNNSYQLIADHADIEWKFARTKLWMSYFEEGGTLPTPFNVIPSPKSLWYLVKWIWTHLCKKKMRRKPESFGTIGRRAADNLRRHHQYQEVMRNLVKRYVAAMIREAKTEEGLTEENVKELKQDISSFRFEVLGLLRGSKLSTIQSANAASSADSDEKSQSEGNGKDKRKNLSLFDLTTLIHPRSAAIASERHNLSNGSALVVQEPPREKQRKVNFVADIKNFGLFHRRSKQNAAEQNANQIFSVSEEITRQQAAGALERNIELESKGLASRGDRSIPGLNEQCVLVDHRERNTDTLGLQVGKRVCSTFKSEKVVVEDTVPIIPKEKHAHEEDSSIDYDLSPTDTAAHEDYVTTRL
# TRPC4 agonist: activators of mouse TRPC4 channel, primary screen, Fluo4 calcium, HEK293 TRPC4beta/mu-opioid cells | Short transient receptor potential channel 4 (Mus musculus), Q9QUQ5 | Fluo4 calcium fluorescence; stronger effect = higher value | B-score at 10 µM | 310,000 compounds, 0.49% hits;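 active means B-score above 5 SD of library B-scores, and initial fluorescence ratio not above library mean plus 5 SD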;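 further: positive B-score marks a calcium rise read as TRPC4 activation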
#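 System: HEK293 cells stably co-expressing mouse TRPC4beta and mu-opioid receptor; Schedule: Fluo4 dye loading 45 min at room temperature, 110 s recording; Detection: Fluo4 fluorescence, kinetic; Evaluation: B-scored integrated calcium fluorescence ratio; Controls: buffer (low) and maximal DAMGO (high).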
# TRPC4 block: inhibitors of mouse TRPC4 channel, primary screen, Fluo4 calcium, HEK293 TRPC4beta/mu-opioid cells | Short transient receptor potential channel 4 (Mus musculus), Q9QUQ5 | DAMGO-evoked Fluo4 calcium flux; stronger effect = lower value | B-score at 10 µM | 300,000 compounds, 0.39% hits | AID 2247, 2010;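 active means B-score over 3 SD under the library average, no early fluorescence shift, positive overall ratio signal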
#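 material = TRPC4beta/mu-opioid receptor HEK293 cell line | probe or stimulus = sequential submaximal and maximal DAMGO stimulation | compound dosing = one concentration per compound | measured by = Fluo4 Ca2+ flux fluorescence | evaluation = integrated fluorescence ratio relative to baseline, converted to per-well B score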
# TRPC6 activator: mouse TRPC6 channel activators, primary screen, cell-based, HEK293, membrane potential dye. Short transient receptor potential channel 6 (Mus musculus), Q61143. HEK293-TRPC6 membrane potential dye fluorescence; stronger effect = higher value. B-score at 10 µM. 310,000 compounds, 0.13% hits;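 active means B-score of the integrated fluorescence ratio above library mean plus 3 SD, and starting fluorescence ratio within library mean plus 5 SD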;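 further: higher score means more depolarization so channel activation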
# * marks the source's active call; other numbers are inactive results; i = inactive. Sampled rows, rich in hits. Any-hit rate of the full collection: about 2.3%.
SMILES,TRPC6 inh,TRPC4 PAM,TRPC4 agonist,TRPC4 block,TRPC6 activator
CCN(CC)C(=O)C1CCCN(Cc2cccc(Oc3ccccc3)c2)C1 (stereo not given),i,i,i,-7*,i
CN(C)CCSc1nc(-c2ccccc2)nc2c1CCC2,i,i,i,i,i
O=C(O)C1=C[C@@H](C2CCCCC2)C[C@@H](OCc2ccc(CO)cc2)O1,i,i,i,i,i
Cc1c(C(=O)Nc2ccc(C(F)(F)F)cc2)sc2ncn(CC(=O)N3CCN(c4ccccn4)CC3)c(=O)c12,i,i,i,i,i
O=C(COC(=O)c1ccc(F)c(S(=O)(=O)N2CCOCC2)c1)NCc1ccco1,i,i,i,i,i
CCOc1ccc(S(=O)(=O)N2CCN(C(=S)NC3CC3)CC2)cc1,i,18*,i,i,i
Cc1ccc(OCc2cc(C(=O)N(C)CCc3nc4ccccc4[nH]3)no2)cc1C,i,i,i,-6*,i
Cc1ccc(Cn2c(=N)c(C(=O)NCC3CCCO3)cc3c(=O)n4ccccc4nc32)cc1 (stereo not given),i,47*,i,i,i
NC(=O)c1nsc(C(=O)N(Cc2ccco2)C(C(=O)NCC2CCCO2)c2ccc(F)cc2)c1N (stereo not given),i,i,i,-6*,i
CCCCC(=O)Nc1cc(N(C)C)nc2ccccc12,i,i,i,i,i
CC(C)Cc1ccc(C(C)C(N)=NCCc2ccccc2)cc1 (stereo not given),i,10*,i,i,i
CCOC(=O)C1=NN(C(=O)c2ccccc2)C(O)(c2ccc(C)cc2)C1 (stereo not given),i,i,i,i,i
Cn1c(N2CCN(C(c3ccccc3)c3ccccc3)CC2)nc2c1c(=O)[nH]c(=O)n2C,i,i,i,i,i
Cc1cc(C)cc(NC(=O)CN2CCC(C(=O)c3ccccc3)CC2)c1,i,i,i,i,i
Cc1cc(-c2ccc(C)c(S(=O)(=O)NCC3CCN(Cc4cccc(F)c4)CC3)c2)on1,i,i,i,i,i
COc1ccc(C(=O)NC(=S)NCC2CCCO2)cc1 (stereo not given),i,i,i,i,i
Cc1cc(OCCn2ccnc2)cc(C)c1Cl,i,i,129*,i,i
CN1C2C=C(N(CCc3c[nH]c4ccccc34)C(=O)c3ccc(Cl)cc3)CC1CC2 (stereo not given),i,i,88*,-6*,i
Cc1ccc(C)c(S(=O)(=O)N2CCN(C(=O)c3ccnn3C)CC2)c1,i,i,i,i,i
Cc1cc(N2CCN(C)CC2)n2cc(-c3ccc(F)cc3)nc2n1,i,15*,i,i,i
CC(Sc1nc2ccccc2[nH]1)C(=O)Nc1ccccc1F (stereo not given),i,i,i,i,i
CCOc1ccc(NC(=O)CN(C)C(=O)CCCc2nc3ccccc3c(=O)[nH]2)cc1OCC,i,i,i,i,i
Cc1ccc(-c2cn(-c3ccccc3)c(SCC(N)=O)n2)cc1C,i,21*,i,i,i
COc1cc(CN2CCCC(C(=O)Nc3ccccc3Oc3cccnc3)C2)ccc1F (stereo not given),i,i,i,i,i
N=c1c(C(=O)NC2CCCC2)cc2c(=O)n3ccccc3nc2n1CCN1CCOCC1,i,i,i,i,i
SMILES,TRPC6 inh,TRPC4 PAM,TRPC4 agonist,TRPC4 block,TRPC6 activator
Clc1ccc2[nH]c3c(c2c1)CNCC3,i,19*,i,i,i
COC(=O)c1cc(C#N)c(Oc2ccccc2)nc1C,i,i,i,i,i
Cc1cccc(C(=O)NCCN(C)C)c1,i,i,73*,i,i
Cc1ccn2cc(-c3ccc4c(c3)NC(=O)CO4)nc2c1,i,i,i,i,i
Cc1ccc(-n2nc(-c3cccs3)cc2C(=O)NCC2CCCO2)c(C)c1 (stereo not given),i,i,55*,-7*,i
CC1(C(=O)NC(=S)NNC(=O)c2ccncc2)CCCCC1,i,i,97*,i,i
COc1ccc(C(=O)CCC(=O)Nc2cccc(Cl)c2)cc1,i,18*,i,i,i
CC[C@H](C)[C@H](NC(N)=O)C(=O)NCCc1ccc(Cl)cc1Cl,i,i,i,i,i
Cc1c(C(=O)NNC(=S)Nc2ccc(S(N)(=O)=O)cc2)oc2ccccc12,i,i,i,i,i
Cc1nc2ccsc2c(=O)n1-c1ccc(Cl)cc1,i,i,i,i,i
O=C(Cc1ccccc1[N+](=O)[O-])OCc1cccc([N+](=O)[O-])c1,i,i,i,-6*,i
Cc1ccc(Cl)c(OCCN2CCCC(C)C2)c1 (stereo not given),i,34*,i,i,i
CCOC(=O)C1CCN(C(=O)Cn2nc(CC)n3cccc3c2=O)CC1,i,i,i,i,i
CC(C)CC1NC(C(=O)O)Cc2c1[nH]c1ccccc21 (stereo not given),i,i,i,i,i
c1ccc2c(c1)nnn2-c1ncnc2sc3c(c12)CCCC3,i,i,i,-6*,i
O=C(c1ccc(F)cc1)N1CCN(c2ccc([N+](=O)[O-])cc2-n2cccc2)CC1,i,24*,i,i,i
Cc1nnc2c(NCCc3ccccc3)nc3ccccc3n12,i,i,i,i,i
Cc1cccc(C)c1NC(=O)Cn1c(=O)n(CCCC(=O)NC2CCN(Cc3ccccc3)CC2)c(=O)c2ccccc21,i,i,i,i,i
CCN(CC)CCCNC(=O)c1ccc2c(Cl)c3c(nc2c1)CCCC3,i,i,i,i,i
O=C(NCCn1cccn1)c1ccc(OC2CCN(CCc3ccccc3)CC2)cc1,i,i,66*,i,i
O=c1c(Cl)c(N2CCN(c3ccc(F)cc3)CC2)cnn1C12CC3CC(CC(C3)C1)C2,i,10*,i,i,i
Cc1ccc(S(=O)(=O)NCCC(=O)Nc2ccncc2)cc1C,i,i,i,i,i
NCCNC(=O)c1c(O)c2cccc3c2n(c1=O)CCC3,i,i,104*,i,i
COc1cc(/C=C2\SC(=S)N(NS(=O)(=O)c3ccc(C)cc3)C2=O)cc(OC)c1OC,i,i,i,-6*,i
